According to ChEMBL document CHEMBL2157880, “Synthesis, antimycobacterial and antibacterial activity of ciprofloxacin derivatives containing a N-substituted benzyl moiety” (2012):
Converted amounts (≈) assume the structure as drawn.

Key:
Type in all cases: functional
Enterococcus faecium [1] = test: Antibacterial activity against Enterococcus faecium 10-9 after 18 to 24 hrs by NCCLS method
In short: (§1)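 Standard NCCLS (M100-S11) MIC testing against Gram-positive and Gram-negative strains. Plates were incubated at 35 °C for 18–24 h. The MIC was read as the lowest concentration giving complete inhibition of visible bacterial growth.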

Klebsiella pneumoniae [2] = test: Antibacterial activity against Klebsiella pneumoniae 10-3 after 18 to 24 hrs by NCCLS method; in short: as §1
Staphylococcus aureus [3] = test: Antibacterial activity against methicillin-sensitive Staphylococcus aureus 10-13 after 18 to 24 hrs by NCCLS method; in short: as §1
Escherichia coli [4] = test: Antibacterial activity against extended spectrum beta-lactamases producing Escherichia coli 10-2 after 18 to 24 hrs by NCCLS method; in short: as §1
[5] = tested on: Staphylococcus epidermidis; test: Antibacterial activity against methicillin-resistant Staphylococcus epidermidis 10-10 after 18 to 24 hrs by NCCLS method
In short: (§2)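 Incubated at 35 °C for 18–24 h under NCCLS (M100-S11) standards. MIC was read as the lowest concentration giving complete inhibition of visible bacterial growth.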

Enterococcus faecalis [6] = test: Antibacterial activity against Enterococcus faecalis 10-7 after 18 to 24 hrs by NCCLS method; in short: as §1
Escherichia coli [7] = test: Antibacterial activity against extended spectrum beta-lactamases producing Escherichia coli 10-4 after 18 to 24 hrs by NCCLS method; in short: as §1
Escherichia coli [8] = test: Antibacterial activity against Escherichia coli ATCC 25922 after 18 to 24 hrs by NCCLS method; in short: as §1
Pseudomonas aeruginosa [9] = test: Antibacterial activity against Pseudomonas aeruginosa 10-20 after 18 to 24 hrs by NCCLS method; in short: as §1
Escherichia coli [10] = test: Antibacterial activity against Escherichia coli 10-3 after 18 to 24 hrs by NCCLS method; in short: as §1
Klebsiella pneumoniae [11] = test: Antibacterial activity against extended spectrum beta-lactamases producing Klebsiella pneumoniae 10-2 after 18 to 24 hrs by NCCLS method; in short: as §1
Klebsiella pneumoniae [12] = test: Antibacterial activity against extended spectrum beta-lactamases producing Klebsiella pneumoniae 10-1 after 18 to 24 hrs by NCCLS method; in short: as §1
Klebsiella pneumoniae [13] = test: Antibacterial activity against Klebsiella pneumoniae 10-2 after 18 to 24 hrs by NCCLS method; in short: as §1
Staphylococcus aureus [14] = test: Antibacterial activity against methicillin-resistant Staphylococcus aureus 10-13 after 18 to 24 hrs by NCCLS method; in short: as §2
Pseudomonas aeruginosa [15] = test: Antibacterial activity against Pseudomonas aeruginosa 10-12 after 18 to 24 hrs by NCCLS method; in short: as §1
Staphylococcus aureus [16] = test: Antibacterial activity against methicillin-resistant Staphylococcus aureus 10-11 after 18 to 24 hrs by NCCLS method; in short: as §2
Staphylococcus aureus [17] = test: Antibacterial activity against methicillin-resistant Staphylococcus aureus 10-15 after 18 to 24 hrs by NCCLS method; in short: as §2
Staphylococcus aureus [18] = test: Antibacterial activity against methicillin-sensitive Staphylococcus aureus 10-11 after 18 to 24 hrs by NCCLS method; in short: as §1
[19] = tested on: Staphylococcus epidermidis; test: Antibacterial activity against methicillin-sensitive Staphylococcus epidermidis 10-15 after 18 to 24 hrs by NCCLS method; in short: as §2
Klebsiella pneumoniae [20] = test: Antibacterial activity against Klebsiella pneumoniae 10-4 after 18 to 24 hrs by NCCLS method; in short: as §1
Klebsiella pneumoniae [21] = test: Antibacterial activity against extended spectrum beta-lactamases producing Klebsiella pneumoniae 10-3 after 18 to 24 hrs by NCCLS method; in short: as §1
Escherichia coli [22] = test: Antibacterial activity against Escherichia coli 10-2 after 18 to 24 hrs by NCCLS method; in short: as §1
[23] = tested on: Mycobacterium tuberculosis; test: Antimycobacterial activity against Mycobacterium tuberculosis H37Rv ATCC 27294 by microplate alamar blue assay
In short: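 Microplate Alamar Blue fluorescence assay on strain H37Rv ATCC 27294. MIC was the lowest concentration cutting fluorescence by ≥90% against the mean of replicate bacterium-only controls.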

Staphylococcus aureus [24] = test: Antibacterial activity against methicillin-sensitive Staphylococcus aureus 10-14 after 18 to 24 hrs by NCCLS method; in short: as §1
[25] = tested on: Staphylococcus epidermidis; test: Antibacterial activity against methicillin-resistant Staphylococcus epidermidis 10-13 after 18 to 24 hrs by NCCLS method; in short: as §2
Pseudomonas aeruginosa [26] = test: Antibacterial activity against Pseudomonas aeruginosa 10-15 after 18 to 24 hrs by NCCLS method; in short: as §1
Enterococcus faecalis [27] = test: Antibacterial activity against Enterococcus faecalis 10-5 after 18 to 24 hrs by NCCLS method; in short: as §1
Pseudomonas aeruginosa [28] = test: Antibacterial activity against Pseudomonas aeruginosa 10-5 after 18 to 24 hrs by NCCLS method; in short: as §1
Streptococcus pneumoniae [29] = test: Antibacterial activity against Streptococcus pneumoniae 10-1 after 18 to 24 hrs by NCCLS method; in short: as §1
Pseudomonas aeruginosa [30] = test: Antibacterial activity against Pseudomonas aeruginosa 10-18 after 18 to 24 hrs by NCCLS method; in short: as §1
[31] = tested on: Staphylococcus epidermidis; test: Antibacterial activity against methicillin-sensitive Staphylococcus epidermidis 10-11 after 18 to 24 hrs by NCCLS method; in short: as §1
Enterococcus faecalis [32] = test: Antibacterial activity against Enterococcus faecalis 10-6 after 18 to 24 hrs by NCCLS method; in short: as §1
Streptococcus pneumoniae [33] = test: Antibacterial activity against Streptococcus pneumoniae 10-6 after 18 to 24 hrs by NCCLS method; in short: as §1
Enterococcus faecium [34] = test: Antibacterial activity against Enterococcus faecium 10-6 after 18 to 24 hrs by NCCLS method; in short: as §1
Staphylococcus aureus [35] = test: Antibacterial activity against Staphylococcus aureus ATCC 2592 after 18 to 24 hrs by NCCLS method; in short: as §1
Pseudomonas aeruginosa [36] = test: Antibacterial activity against Pseudomonas aeruginosa 10-9 after 18 to 24 hrs by NCCLS method; in short: as §1
Escherichia coli [37] = test: Antibacterial activity against Escherichia coli 10-1 after 18 to 24 hrs by NCCLS method; in short: as §1
Escherichia coli [38] = test: Antibacterial activity against extended spectrum beta-lactamases producing Escherichia coli 10-3 after 18 to 24 hrs by NCCLS method; in short: as §1

Compound	MIC (Enterococcus faecium [1]) [µg/mL]	MIC (Klebsiella pneumoniae [2]) [µg/mL]	MIC (Staphylococcus aureus [3]) [µg/mL]	MIC (Escherichia coli [4]) [µg/mL]	MIC [5] [µg/mL]	MIC (Enterococcus faecalis [6]) [µg/mL]	MIC (Escherichia coli [7]) [µg/mL]	MIC (Escherichia coli [8]) [µg/mL]	MIC (Pseudomonas aeruginosa [9]) [µg/mL]	MIC (Escherichia coli [10]) [µg/mL]	MIC (Klebsiella pneumoniae [11]) [µg/mL]	MIC (Klebsiella pneumoniae [12]) [µg/mL]	MIC (Klebsiella pneumoniae [13]) [µg/mL]	MIC (Staphylococcus aureus [14]) [µg/mL]	MIC (Pseudomonas aeruginosa [15]) [µg/mL]	MIC (Staphylococcus aureus [16]) [µg/mL]	MIC (Staphylococcus aureus [17]) [µg/mL]	MIC (Staphylococcus aureus [18]) [µg/mL]	MIC [19] [µg/mL]	MIC (Klebsiella pneumoniae [20]) [µg/mL]	further results
O=C(O)c1cn(C2CC2)c2cc(N3CCN(Cc4ccccc4)CC3)c(F)cc2c1=O	16 (≈ 38 µM)	16 (≈ 38 µM)	0.25 (≈ 0.593 µM)	> 128	16 (≈ 38 µM)	16 (≈ 38 µM)	16 (≈ 38 µM)	0.25 (≈ 0.593 µM)	16 (≈ 38 µM)	16 (≈ 38 µM)	> 128	> 128	> 128	64 (≈ 152 µM)	16 (≈ 38 µM)	64 (≈ 152 µM)	16 (≈ 38 µM)	0.25 (≈ 0.593 µM)	16 (≈ 38 µM)	> 128	MIC (Klebsiella pneumoniae [21]): > 128 µg/mL; MIC (Escherichia coli [22]): 16 µg/mL (≈ 38 µM); MIC [23]: 1 µg/mL (≈ 2.37 µM); MIC (Staphylococcus aureus [24]): 0.25 µg/mL (≈ 0.593 µM); MIC [25]: 0.5 µg/mL (≈ 1.19 µM); MIC (Pseudomonas aeruginosa [26]): 32 µg/mL (≈ 75.9 µM); MIC (Enterococcus faecalis [27]): 16 µg/mL (≈ 38 µM); MIC (Pseudomonas aeruginosa [28]): 16 µg/mL (≈ 38 µM); MIC (Streptococcus pneumoniae [29]): 16 µg/mL (≈ 38 µM); MIC (Pseudomonas aeruginosa [30]): 8 µg/mL (≈ 19 µM); MIC [31]: 32 µg/mL (≈ 75.9 µM); MIC (Enterococcus faecalis [32]): 16 µg/mL (≈ 38 µM); MIC (Streptococcus pneumoniae [33]): 16 µg/mL (≈ 38 µM); MIC (Enterococcus faecium [34]): 16 µg/mL (≈ 38 µM); MIC (Staphylococcus aureus [35]): 0.25 µg/mL (≈ 0.593 µM); MIC (Pseudomonas aeruginosa [36]): 16 µg/mL (≈ 38 µM); MIC (Escherichia coli [37]): > 128 µg/mL; MIC (Escherichia coli [38]): > 128 µg/mL
COc1ccc(CN2CCN(c3cc4c(cc3F)c(=O)c(C(=O)O)cn4C3CC3)CC2)c(Cl)c1OC	32 (≈ 62 µM)	32 (≈ 62 µM)	0.5 (≈ 0.969 µM)	> 128	32 (≈ 62 µM)	32 (≈ 62 µM)	> 128	1 (≈ 1.94 µM)	64 (≈ 124 µM)	> 128	> 128	> 128	> 128	128 (≈ 248 µM)	64 (≈ 124 µM)	64 (≈ 124 µM)	64 (≈ 124 µM)	0.5 (≈ 0.969 µM)	32 (≈ 62 µM)	> 128	MIC (Klebsiella pneumoniae [21]): > 128 µg/mL; MIC (Escherichia coli [22]): 32 µg/mL (≈ 62 µM); MIC [23]: 2 µg/mL (≈ 3.88 µM); MIC (Staphylococcus aureus [24]): 0.5 µg/mL (≈ 0.969 µM); MIC [25]: 32 µg/mL (≈ 62 µM); MIC (Pseudomonas aeruginosa [26]): 64 µg/mL (≈ 124 µM); MIC (Enterococcus faecalis [27]): 8 µg/mL (≈ 15.5 µM); MIC (Pseudomonas aeruginosa [28]): 64 µg/mL (≈ 124 µM); MIC (Streptococcus pneumoniae [29]): 2 µg/mL (≈ 3.88 µM); MIC (Pseudomonas aeruginosa [30]): 128 µg/mL (≈ 248 µM); MIC [31]: 1 µg/mL (≈ 1.94 µM); MIC (Enterococcus faecalis [32]): 64 µg/mL (≈ 124 µM); MIC (Streptococcus pneumoniae [33]): 64 µg/mL (≈ 124 µM); MIC (Enterococcus faecium [34]): 4 µg/mL (≈ 7.75 µM); MIC (Staphylococcus aureus [35]): 0.06 µg/mL (≈ 0.116 µM); MIC (Pseudomonas aeruginosa [36]): 128 µg/mL (≈ 248 µM); MIC (Escherichia coli [37]): > 128 µg/mL; MIC (Escherichia coli [38]): > 128 µg/mL
